Results on 24 molecules are retold here after ChEMBL document CHEMBL1667795, “Phosphonic pseudopeptides as human neutrophil elastase inhibitors--a combinatorial approach” (Bioorg Med Chem, 2011).

Series [1] is described as follows: Inhibition of trypsin at 2.5 uM after 30 mins relative to control. An outline of the steps: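 Trypsin (final 2.5 nM) preincubated 30 min at 37 °C with 2.5 µM inhibitor in 0.1 M HEPES, 0.01 M CaCl2, pH 7.5. Bzl-Arg-AFC added, fluorescence read at Ex 380/Em 505 nm. Percent inhibition relative to the control sample.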
Series [2] can be described thus: Inhibition of chymotrypsin at 2.5 uM after 30 mins relative to control. In outline:
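Suc-Ala-Ala-Pro-Phe-AMC then added, fluorescence read at Ex 350/Em 460 nm. Inhibition given as percent of enzyme activity relative to the control sample.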

Series [3] deals with T1, Neutrophil elastase (Homo sapiens) (UniProt P08246).
T1 sequence (whole entry): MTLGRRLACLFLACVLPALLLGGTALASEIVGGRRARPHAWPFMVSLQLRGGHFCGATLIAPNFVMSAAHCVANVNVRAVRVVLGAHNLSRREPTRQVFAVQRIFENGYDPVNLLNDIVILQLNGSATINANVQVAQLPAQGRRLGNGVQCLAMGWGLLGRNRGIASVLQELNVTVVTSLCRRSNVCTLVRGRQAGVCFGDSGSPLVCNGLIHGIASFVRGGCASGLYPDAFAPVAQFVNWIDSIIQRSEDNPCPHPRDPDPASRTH
The experiment in a line: Inhibition of human neutrophil elastase after 15 mins.

Series [4] concerns A549. The experiment in a line: Cytotoxicity against human A549 cells at 250 uM after 48 hrs by MTT assay. In kind it is functional. The settings on record: A549, 48 h. An outline of the steps:
(§1)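 A549 lung cancer cells kept at 37 °C, 5% CO2, harvested by trypsinization and PBS wash. Seeded 1 × 10^4 cells/well, attached overnight, then 48 h with inhibitor diluted in medium from DMSO stocks; DMSO-only controls. MTT absorbance at 570 nm, growth as percent of untreated control, mean ± one SD.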
(Tetrazolium dyes change colour on reduction, which living cells bring about.)

For series [5], the system named is A549. Kind of series: Cytotoxicity against human A549 cells at 500 uM after 48 hrs by MTT assay. Type of series: functional. As to conditions: A549, 48 h. An outline of the steps: as §1
A short description of series [6]: Cytotoxicity against HGF at 500 uM after 48 hrs by MTT assay. In kind it is cell-based. As to conditions: human. In outline: (§2)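 Human gingival fibroblasts isolated from healthy gingival biopsies, grown in DMEM with 10% FBS, glutamine and penicillin/streptomycin at 37 °C, 5% CO2. Seeded 1 × 10^4 cells/well, attached overnight, then exposed 48 h to inhibitor diluted in medium from DMSO stocks; DMSO-only controls. MTT read at 570 nm, viability expressed as percent of untreated control.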

A short description of series [7]: Cytotoxicity against HGF at 250 uM after 48 hrs by MTT assay. Type of series: cell-based. As to conditions: human, HGF cells; read-out: INH. An outline of the steps: as §2
In series [8] the test system is A549. The experiment in a line: Cytotoxicity against human A549 cells at 125 to 500 uM after 48 hrs by MTT assay. Type of series: functional. In outline: as §1

SMILES strings stand for the structures. Active and inactive are the calls of the source. The rule behind the calls is not given here.

With `CCCCN(C(=O)CNC(=O)OCc1ccccc1)[C@H](C(=O)N[C@H](C(C)C)P(=O)(Oc1ccc(SC)cc1)Oc1ccc(SC)cc1)C(C)C`, in series [1], the inhibition (as a rule, the share of the control response that was lost under treatment) is “inactive”. The inhibition in series [2] is 8%. Besides, the kinact/Ki (second-order inactivation rate constant) in series [3] amounted to 495 M⁻¹ s⁻¹.
Taken in the same sequence, the figures for `CSCC[C@H](NC(=O)OCc1ccccc1)C(=O)O[C@@H](CCc1ccccc1)C(=O)N[C@H](C(C)C)P(=O)(Oc1ccc(Cl)cc1)Oc1ccc(Cl)cc1` were “inactive”, “inactive” and 1620 M⁻¹ s⁻¹.
Taken in the same sequence, the figures for `CSCC[C@H](NC(=O)OCc1ccccc1)C(=O)O[C@@H](CC(C)C)C(=O)N[C@H](C(C)C)P(=O)(Oc1ccc(SC)cc1)Oc1ccc(SC)cc1` were “inactive”, “inactive” and 4400 M⁻¹ s⁻¹.
The matching figures for `CCCCCC(=O)N1CCN([C@H](C(=O)N[C@H](C(C)C)P(=O)(Oc2ccc(SC)cc2)Oc2ccc(SC)cc2)c2ccc(OC)c(OC)c2)CC1`: “inactive”, “inactive” and 125 M⁻¹ s⁻¹.
As for `CSCC[C@H](NC(=O)OCc1ccccc1)C(=O)O[C@@H](CCSC)C(=O)N[C@H](C(C)C)P(=O)(Oc1ccc(SC)cc1)Oc1ccc(SC)cc1`, in series [1], the inhibition entry was “inactive”. Also, the inhibition in series [2] is 14%. The kinact/Ki (second-order inactivation rate constant) in series [3] came out at 5900 M⁻¹ s⁻¹.
Taken in the same sequence, the figures for `CSCC[C@H](NC(=O)OCc1ccccc1)C(=O)O[C@@H](CCc1ccccc1)C(=O)N[C@H](C(C)C)P(=O)(Oc1ccc(SC)cc1)Oc1ccc(SC)cc1` were “inactive”, “inactive” and 765 M⁻¹ s⁻¹.
The matching figures for `COc1ccc([C@H](OC(=O)[C@H](CCSC)NC(=O)OCc2ccccc2)C(=O)N[C@H](C(C)C)P(=O)(Oc2ccc(Cl)cc2)Oc2ccc(Cl)cc2)cc1OC`: “inactive”, 21% and 165 M⁻¹ s⁻¹.
Taken in the same sequence, the figures for `CSCC[C@H](NC(=O)OCc1ccccc1)C(=O)O[C@@H](Cc1ccccc1)C(=O)N[C@H](C(C)C)P(=O)(Oc1ccc(SC)cc1)Oc1ccc(SC)cc1` were “inactive”, “inactive” and 605 M⁻¹ s⁻¹.
Turning to `CSCC[C@H](NC(=O)OCc1ccccc1)C(=O)O[C@@H](CCSC)C(=O)N[C@H](C(C)C)P(=O)(Oc1ccc(Cl)cc1)Oc1ccc(Cl)cc1`, the inhibition result in series [1] and in series [2] was “inactive” each time. The molecule also had an inhibition at 250 µM in the series on A549 [4] of 25%. Also, in the series with A549 [5], the inhibition at 500 µM amounted to 60%. Also, the kinact/Ki (second-order inactivation rate constant) in series [3] was 40100 M⁻¹ s⁻¹.
Take `CSCC[C@H](NC(=O)OCc1ccccc1)C(=O)O[C@H](C(=O)N[C@H](C(C)C)P(=O)(Oc1ccc(SC)cc1)Oc1ccc(SC)cc1)c1ccc(F)cc1`: the inhibition result in series [1] and in series [2] was “inactive” in each case. The kinact/Ki (second-order inactivation rate constant) in series [3] came to 4850 M⁻¹ s⁻¹.
Consider `CCCCCC(=O)N1CCN([C@H](C(=O)N[C@H](C(C)C)P(=O)(Oc2ccc(SC)cc2)Oc2ccc(SC)cc2)c2ccc([N+](=O)[O-])cc2)CC1`, for which the inhibition result in series [1] and in series [2] was “inactive” throughout. For the same molecule, in series [3], the kinact/Ki (second-order inactivation rate constant) came to 140 M⁻¹ s⁻¹.
Regarding `CCCCN(C(=O)CNC(=O)OCc1ccccc1)[C@@H](CC(C)C)C(=O)N[C@H](C(C)C)P(=O)(Oc1ccc(SC)cc1)Oc1ccc(SC)cc1`, the inhibition entry in series [1] and in series [2] was “inactive” throughout. Moreover, in series [3], the kinact/Ki (second-order inactivation rate constant) is 145 M⁻¹ s⁻¹.
Consider `CSCC[C@H](NC(=O)OCc1ccccc1)C(=O)O[C@H](C(=O)N[C@H](C(C)C)P(=O)(Oc1ccc(Cl)cc1)Oc1ccc(Cl)cc1)c1ccc([N+](=O)[O-])cc1`, for which the inhibition result in series [1] and in series [2] was “inactive” each time. The kinact/Ki (second-order inactivation rate constant) in series [3] came to 165 M⁻¹ s⁻¹.
In the case of `CCCCCC(=O)N1CCN([C@@H](CCSC)C(=O)N[C@H](C(C)C)P(=O)(Oc2ccc(SC)cc2)Oc2ccc(SC)cc2)CC1`, the inhibition entry in series [1] is “inactive”. The kinact/Ki (second-order inactivation rate constant) in series [3] worked out at 140 M⁻¹ s⁻¹.
On to `CCCCN(C(=O)CNC(=O)OCc1ccccc1)[C@@H](CCc1ccccc1)C(=O)N[C@H](C(C)C)P(=O)(Oc1ccc(SC)cc1)Oc1ccc(SC)cc1`, for which, in series [6], the Activity result is given as “Toxic”. The inhibition entry in series [1] was “inactive”. In addition, the cytotoxicity at 48 h, 250 µM in series [7] turned out to be 10%. Besides, the inhibition at 250 µM in the series on A549 [4] was 70%. The molecule further had an inhibition in series [2] of 15%. For the same molecule, the kinact/Ki (second-order inactivation rate constant) in series [3] came out at 1420 M⁻¹ s⁻¹. Also, the “inhibition (INH)” value with A549 [8] is reported as 50%.
Regarding `CCCCN(C(=O)CNC(=O)OCc1ccccc1)[C@@H](Cc1ccccc1)C(=O)N[C@H](C(C)C)P(=O)(Oc1ccc(SC)cc1)Oc1ccc(SC)cc1`, the inhibition entry in series [1] is “inactive”. Moreover, in series [2], the inhibition worked out at 14%. Besides, the kinact/Ki (second-order inactivation rate constant) in series [3] is 1360 M⁻¹ s⁻¹.
Taken in the same sequence, the figures for `CSCC[C@H](NC(=O)OCc1ccccc1)C(=O)O[C@H](C(=O)N[C@H](C(C)C)P(=O)(Oc1ccc(SC)cc1)Oc1ccc(SC)cc1)C(C)C` were “inactive”, 15% and 5050 M⁻¹ s⁻¹.
The matching figures for `CSCC[C@H](NC(=O)OCc1ccccc1)C(=O)O[C@H](C(=O)N[C@H](C(C)C)P(=O)(Oc1ccc(Cl)cc1)Oc1ccc(Cl)cc1)C(C)C`: “inactive”, 15% and 20500 M⁻¹ s⁻¹.
Taken in the same sequence, the figures for `CCCCCC(=O)N1CCN([C@H](C(=O)N[C@H](C(C)C)P(=O)(Oc2ccc(SC)cc2)Oc2ccc(SC)cc2)c2ccc(F)cc2)CC1` were “inactive”, “inactive” and 330 M⁻¹ s⁻¹.
As for `CSCC[C@H](NC(=O)OCc1ccccc1)C(=O)O[C@@H](CC(C)C)C(=O)N[C@H](C(C)C)P(=O)(Oc1ccc(Cl)cc1)Oc1ccc(Cl)cc1`, the inhibition entry in series [1] and in series [2] was “inactive” throughout. For the same molecule, at 500 µM the inhibition in the series with A549 [5] was 75%. The kinact/Ki (second-order inactivation rate constant) in series [3] worked out at 7250 M⁻¹ s⁻¹.
Turning to `COc1ccc([C@H](OC(=O)[C@H](CCSC)NC(=O)OCc2ccccc2)C(=O)N[C@H](C(C)C)P(=O)(Oc2ccc(SC)cc2)Oc2ccc(SC)cc2)cc1OC`, the inhibition result in series [1] was “inactive”. Also, the inhibition in series [2] turned out to be 22%. In series [3], the kinact/Ki (second-order inactivation rate constant) came to 3800 M⁻¹ s⁻¹.
The matching figures for `CSCC[C@H](NC(=O)OCc1ccccc1)C(=O)O[C@H](C(=O)N[C@H](C(C)C)P(=O)(Oc1ccc(Cl)cc1)Oc1ccc(Cl)cc1)c1ccc(F)cc1`: “inactive”, 16% and 215 M⁻¹ s⁻¹.
Regarding `CSCC[C@H](NC(=O)OCc1ccccc1)C(=O)O[C@H](C(=O)N[C@H](C(C)C)P(=O)(Oc1ccc(SC)cc1)Oc1ccc(SC)cc1)c1ccc([N+](=O)[O-])cc1`, the inhibition result in series [1] and in series [2] was “inactive” throughout. For the same molecule, in series [3], the kinact/Ki (second-order inactivation rate constant) turned out to be 430 M⁻¹ s⁻¹.
For the molecule `CSCC[C@H](NC(=O)OCc1ccccc1)C(=O)O[C@@H](Cc1ccccc1)C(=O)N[C@H](C(C)C)P(=O)(Oc1ccc(Cl)cc1)Oc1ccc(Cl)cc1`, the inhibition entry in series [1] and in series [2] was “inactive” each time. Further, the kinact/Ki (second-order inactivation rate constant) in series [3] came to 695 M⁻¹ s⁻¹.
